Measurements as given in paper PMC9065995 (RSC Advances, 2019).
In brackets after ≈: the same amount, converted by molar mass. Starred links: 1 amine or outer side, 2 acyl side, 3 side chain; linkers in the order of their positions; H or OH if unused. Positions of bridges follow the written chain, without caps; N, C: chain ends. Non-standard residues stand in square brackets, D forms with d. Residues, ends and D or L forms follow the SMILES beside them. Chains are numbered I, II in the order given. Actinocin(9to1) = Cc1c2oc3c(C)ccc(C(=O)[*:1])c3nc-2c(C(=O)[*:2])c(N)c1=O; NMeV = CN[C@H](C(=O)O)C(C)C; Sar = CNCC(=O)O

What was measured:
Assay type in all cases: cell-based
HepG2 = test: SRB cytostatic activity assay, HepG2; details: Homo sapiens, HepG2, 72 h, read-out: Cytostatic activity IC50 HepG2
Outline: (§1)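 Media were EMEM (KB, HepG2, U-87), RPMI 1640 (HeLa), F-12K (A-549), DMEM (MCF-7) and fibroblast growth medium (HDF), all with 10% FBS, at 37 °C and 5% CO2. About 10^4 cells/well grew 24 h, then test compound was added at 0.1–20 μg mL−1 (six levels) for 72 h. Cells were TCA-fixed 1 h at 4 °C, stained with 0.4% SRB, solubilised in Tris, read at A490; IC50, N = 3.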

HeLa = test: SRB cytostatic activity assay, HeLa; details: Homo sapiens, 72 h, read-out: Cytostatic activity IC50 HeLa
Outline: as §1

KB = test: SRB cytostatic activity assay, KB; details: Homo sapiens, 72 h, read-out: Cytostatic activity IC50 KB
Outline: as §1

HDF = test: SRB cytostatic activity assay, normal control HDF; details: 72 h, read-out: Cytostatic activity IC50 HDF
Outline: as §1

A-549 = test: SRB cytostatic activity assay, A-549; details: Homo sapiens, A549, 72 h, read-out: Cytostatic activity IC50 A-549
Outline: as §1

U-87 MG = test: SRB cytostatic activity assay, U-87 MG; details: Homo sapiens, 72 h, read-out: Cytostatic activity IC50 U-87 MG
Outline: as §1

IC50 (HepG2) [µg/mL] | IC50 (HeLa) [µg/mL] | IC50 (KB) [µg/mL] | IC50 (A-549) [µg/mL] | IC50 (U-87 MG) [µg/mL] | Compound | IC50 (HDF) [µg/mL]
1.19 ± 0.02 (≈ 0.948 µM) | 1.13 ± 0.01 (≈ 0.9 µM) | 1.07 ± 0.05 (≈ 0.852 µM) | 1.03 ± 0.83 (≈ 0.82 µM) | 0.92 ± 0.59 (≈ 0.733 µM) | Cc1c2oc3c(C)ccc(C(=O)N[C@@H]4C(=O)N[C@H](C(C)C)C(=O)N5CCC[C@H]5C(=O)N(C)CC(=O)N(C)[C@@H](C(C)C)C(=O)O[C@@H]4C)c3nc-2c(C(=O)N[C@@H]2C(=O)N[C@H](C(C)C)C(=O)N3CCC[C@H]3C(=O)N(C)CC(=O)N(C)[C@@H](C(C)C)C(=O)O[C@@H]2C)c(N)c1=O [Actinomycin, Actinomycin D] (I: T[dV]P[Sar][NMeV] / II: T[dV]P[Sar][NMeV]; ester I:1-I:C, II:1-II:C; linker I:N-II:N via Actinocin(9to1)) | 2.28 ± 0.11 (≈ 1.82 µM)
1.49 ± 0.04 (≈ 6.13 µM) | 1.4 ± 0.08 (≈ 5.76 µM) | 0.95 ± 0.02 (≈ 3.91 µM) | 1.17 ± 0.21 (≈ 4.81 µM) | 1.03 ± 0.25 (≈ 4.23 µM) | Nc1ccn([C@@H]2O[C@H](CO)[C@@H](O)[C@@H]2O)c(=O)n1 [Cytarabine] | 1.94 ± 0.01 (≈ 7.98 µM)
